Test results: ChEMBL document CHEMBL4033779 (J Med Chem, 2018)
Converted amounts (≈) assume the structure as drawn. Blank lines part the entries; values can stand above or below the compound they belong to.

Assays:
[1] = system: Human immunodeficiency virus 1; experiment: Antiviral activity against HIV 1 isolate JRFL by single cycle infectivity assay; type: functional; settings: Human immunodeficiency virus 1, isolate JRFL
Method in brief: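 HEK293T producer cells cotransfected with a proviral HIV-1 LAI-Δenv-luc plasmid (firefly luciferase in place of env) and an LTR-driven JR-FL env plasmid. The resulting pseudotyped virions complete only one replication round; infection is read out as luciferase signal.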

[2] = Aqueous solubility of the compound at pH 7.4; type: physicochemical
[3] = Solubility of the compound in acetonitrile; type: physicochemical
[4] = Protein binding in human plasma; type: ADME, cell-free; settings: read-out: PPB (converted)
[5] = Dissociation constant, pKa of the compound; type: physicochemical
[6] = Competitive inhibition of soluble CD4 binding to HIV-1 gp120 after 2 hrs by ELISA; parameters: species or system Human immunodeficiency virus 1
Canis familiaris = experiment: Oral bioavailability in dog assessed as 1-(4-benzoylpiperazin-1-yl)-2-(4-methoxy-7-(3-methyl-1H-1,2,4-triazol-1-yl)-1H-pyrrolo[2,3-c]pyridin-3-yl)ethane-1,2-dione level; type: ADME, organism-based, Canis lupus familiaris; settings: in vivo
[7] = system: Human immunodeficiency virus 1; experiment: Antiviral activity against HIV1 infected in human assessed as decrease in viral load in plasma at 800 mg bid measured on day 8; type: functional
Method in brief: (§1)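 Eight-day monotherapy in HIV-1-infected subjects: 800 or 1800 mg given BID with a high-fat meal (n = 12 per arm, placebo n = 6). Plasma viral load was measured on day 8 and reported as mean decline in log10 copies/mL.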

Homo sapiens [8] = organism: Homo sapiens; experiment: Half life in human assessed as 1-(4-benzoylpiperazin-1-yl)-2-(4-methoxy-7-(3-methyl-1H-1,2,4-triazol-1-yl)-1H-pyrrolo[2,3-c]pyridin-3-yl)ethane-1,2-dione level; type: ADME
Rhesus monkey = experiment: Oral bioavailability in monkey assessed as 1-(4-benzoylpiperazin-1-yl)-2-(4-methoxy-7-(3-methyl-1H-1,2,4-triazol-1-yl)-1H-pyrrolo[2,3-c]pyridin-3-yl)ethane-1,2-dione level; type: ADME, organism-based, Macaca mulatta; settings: in vivo
Rattus norvegicus = experiment: Oral bioavailability in rat assessed as 1-(4-benzoylpiperazin-1-yl)-2-(4-methoxy-7-(3-methyl-1H-1,2,4-triazol-1-yl)-1H-pyrrolo[2,3-c]pyridin-3-yl)ethane-1,2-dione level; type: ADME, organism-based; settings: in vivo
[9] = Aqueous solubility of the compound at pH 1.5 to 8.2; type: physicochemical
Method in brief: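 Aqueous solubility measured over pH 1.5−8.2 at room temperature.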

[10] = system: Human immunodeficiency virus 2; experiment: Antiviral activity against HIV2; type: functional
[11] = system: Simian immunodeficiency virus; experiment: Antiviral activity against SIV; type: functional
[12] = Half life in human administered as capsule; type: ADME; settings: po
[13] = system: Human immunodeficiency virus 1; experiment: Antiviral activity against HIV-1 3B infected in human MT2 cells harboring CXCR4 co-receptor after 4 to 6 days; type: functional, cell-based; settings: Human immunodeficiency virus 1, 3B
[14] = system: Human immunodeficiency virus 1; experiment: Antiviral activity against HIV1 infected in human assessed as decrease in viral load in plasma at 1800 mg bid measured on day 8; type: functional; method in brief: as §1
[15] = system: Human immunodeficiency virus 1; experiment: Antiviral activity against HIV-1 89.6 infected in human PM1 cells harboring dual co-receptors after 4 to 6 days by p24 ELISA; type: functional, cell-based; settings: Human immunodeficiency virus 1, 89.6, PM1
[16] = system: Human immunodeficiency virus 1; experiment: Antiviral activity against HIV-1 SF-162 infected in human PM1 cells harboring CCR5 co-receptor after 4 to 6 days by p24 ELISA; type: functional, cell-based; settings: Human immunodeficiency virus 1, SF-162
[17] = Inhibition of [3H]BMS-488043 binding to HIV-1 isolate JRFL gp120 after 60 mins by scintillation counting method; parameters: species or system Human immunodeficiency virus 1
[18] = system: Human immunodeficiency virus 1; experiment: Antiviral activity against HIV-1 RF infected in human MT2 cells harboring CXCR4 co-receptor after 4 to 6 days; type: functional, cell-based; settings: Human immunodeficiency virus 1, RF
[19] = system: Human immunodeficiency virus 1; experiment: Antiviral activity against HIV-1 JR-FL infected in human PM1 cells harboring CCR5 co-receptor after 4 to 6 days by p24 ELISA; type: functional, cell-based; settings: Human immunodeficiency virus 1, JR-FL
[20] = system: Human immunodeficiency virus 1; experiment: Antiviral activity against HIV-1 NL4 - 3 infected in human MT2 cells harboring CXCR4 co-receptor after 4 to 6 days; type: functional, cell-based; settings: Human immunodeficiency virus 1, NL4 - 3, MT2
[21] = system: Human immunodeficiency virus 1; experiment: Inhibition of [3H]BMS-488043 binding to HIV-1 isolate JRFL gp120 assessed as dissociation half life incubated for 60 mins followed by CD4 addition by scintillation counting method
[22] = system: Human immunodeficiency virus 1; experiment: Antiviral activity against HIV-1 LAI infected in human MT2 cells harboring CXCR4 co-receptor after 4 to 6 days; type: functional, cell-based; settings: Human immunodeficiency virus 1, LAI
[23] = system: Human immunodeficiency virus 1; experiment: Inhibition of [3H]BMS-488043 binding to HIV-1 isolate JRFL gp120 assessed as association half life after 60 mins by scintillation counting method
[24] = system: Human immunodeficiency virus 1; experiment: Antiviral activity against HIV-1 isolate MN infected in human MT2 cells harboring CXCR4 co-receptor after 4 to 6 days; type: functional, cell-based; settings: Human immunodeficiency virus 1, isolate MN
[25] = system: Human immunodeficiency virus 1; experiment: Antiviral activity against HIV-1 Bal infected in human PM1 cells harboring CCR5 co-receptor after 4 to 6 days by p24 ELISA; type: functional, cell-based; settings: Human immunodeficiency virus 1, Bal
[26] = Oral bioavailability in rat dosed as suspension; type: ADME, organism-based; settings: in vivo
[27] = system: Human immunodeficiency virus 1; experiment: Antiviral activity against HIV-1 subtype C by p24 ELISA; type: functional; settings: Human immunodeficiency virus 1, subtype C
[28] = system: Human immunodeficiency virus 1; experiment: Antiviral activity against HIV-1 isolate CRF01_AE by p24 ELISA; type: functional; settings: Human immunodeficiency virus 1, isolate CRF01_AE
[29] = system: Human immunodeficiency virus 1; experiment: Antiviral activity against HIV-1 subtype F by p24 ELISA; type: functional; settings: Human immunodeficiency virus 1, subtype F
[30] = system: Human immunodeficiency virus 1; experiment: Antiviral activity against HIV-1 subtype A by p24 ELISA; type: functional; settings: Human immunodeficiency virus 1, subtype A
[31] = system: Human immunodeficiency virus 1; experiment: Antiviral activity against HIV-1 isolate CRF_BF by p24 ELISA; type: functional; settings: Human immunodeficiency virus 1, isolate CRF_BF
[32] = system: Human immunodeficiency virus 1; experiment: Antiviral activity against HIV-1 subtype B by p24 ELISA; type: functional; settings: Human immunodeficiency virus 1, subtype B
[33] = system: Human immunodeficiency virus 1; experiment: Antiviral activity against HIV-1 F1 by p24 ELISA; type: functional; settings: Human immunodeficiency virus 1, F1
[34] = Aqueous solubility of the compound at pH 2 to 9; type: physicochemical
[35] = system: Human immunodeficiency virus 1; experiment: Antiviral activity against HIV-1 isolate CRF02_AG by p24 ELISA; type: functional; settings: Human immunodeficiency virus 1, isolate CRF02_AG
[36] = Oral bioavailability in cynomolgus monkey at 10 mg/kg; type: ADME, organism-based, Macaca fascicularis; settings: in vivo
Method in brief: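 Oral dose of 10 mpk given as a solution in PEG 400/ethanol.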

[37] = Aqueous solubility of the compound; type: physicochemical; settings: buffer
[38] = Oral bioavailability in rat at 1 mg/kg; type: ADME, organism-based; settings: in vivo
Method in brief: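 Rat oral dosing at 1 mpk as a nanosuspension.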

Homo sapiens [39] = organism: Homo sapiens; experiment: Half life in human assessed as 1-(4-benzoylpiperazin-1-yl)-2-(4,7-dimethoxy-1H-pyrrolo[2,3-c]pyridin-3-yl)ethane-1,2-dione level; type: ADME
Method in brief: (§2)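 Healthy volunteers received the phosphonooxymethyl prodrug orally over 25 to 800 mg. Plasma levels of the released parent were followed to derive tmax and t1/2.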

Homo sapiens [40] = organism: Homo sapiens; experiment: Tmax in human assessed as 1-(4-benzoylpiperazin-1-yl)-2-(4,7-dimethoxy-1H-pyrrolo[2,3-c]pyridin-3-yl)ethane-1,2-dione level; type: ADME; method in brief: as §2
Cytochrome P450 3A4 = Cytochrome P450 3A4 (Homo sapiens, UniProt P08684); experiment: Inhibition of CYP3A4 (unknown origin); type: ADME
Sequence of Cytochrome P450 3A4 (P08684 whole entry): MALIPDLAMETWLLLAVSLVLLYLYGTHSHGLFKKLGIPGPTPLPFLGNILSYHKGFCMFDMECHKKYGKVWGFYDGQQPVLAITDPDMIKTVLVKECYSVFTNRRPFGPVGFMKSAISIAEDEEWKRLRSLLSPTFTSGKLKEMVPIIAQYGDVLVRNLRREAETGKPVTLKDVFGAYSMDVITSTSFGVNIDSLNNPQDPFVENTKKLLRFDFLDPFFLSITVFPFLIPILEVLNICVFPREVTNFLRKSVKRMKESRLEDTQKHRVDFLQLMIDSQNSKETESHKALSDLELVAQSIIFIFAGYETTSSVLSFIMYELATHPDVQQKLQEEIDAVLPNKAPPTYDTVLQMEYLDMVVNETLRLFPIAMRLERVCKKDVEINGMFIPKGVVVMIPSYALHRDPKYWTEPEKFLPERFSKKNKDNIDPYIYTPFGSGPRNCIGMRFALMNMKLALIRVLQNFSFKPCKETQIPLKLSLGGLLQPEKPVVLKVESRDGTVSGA

EC50 [1]: 0.11 nM
Compound: COc1cnc(-n2ccc(C)n2)c2[nH]cc(C(=O)C(=O)N3CCN(C(=O)c4ccccc4)CC3)c12

solubility [2]: 7 µg/mL (≈ 15.6 µM)
Compound: O=C(C(=O)N1CCN(C(=O)c2ccccc2)CC1)c1c[nH]c2c(-n3ccnn3)ncc(F)c12

solubility [3]: < 500 µg/mL
Compound: COc1cnc(Br)c2[nH]cc(C(=O)C(=O)N3CCN(C(=O)c4ccccc4)CC3)c12

fraction unbound [4]: 0.27
pKa [5]: 2.9 to 9.6
IC50 [6]: 100 nM
Compound: COc1ccnc2[nH]cc(C(=O)C(=O)N3CCN(C(=O)c4ccccc4)C[C@H]3C)c12

bioavailability (Canis familiaris): 80 to 122%
t1/2 (Homo sapiens [8]): 1.5 h
bioavailability (Rhesus monkey): 80 to 122%
bioavailability (Rattus norvegicus): 80 to 122%
solubility [9]: > 11000 µg/mL
Compound: COc1cnc(-n2cnc(C)n2)c2c1c(C(=O)C(=O)N1CCN(C(=O)c3ccccc3)CC1)cn2COP(=O)(O)O.NC(CO)(CO)CO [FOSTEMSAVIR TROMETHAMINE]
Activity [7]: <1 log10/ml

EC50 [10]: > 200000 nM
EC50 [11]: > 200000 nM
Compound: O=C(C(=O)N1CCN(C(=O)c2ccccc2)CC1)c1c[nH]c2ccccc12

Compound: COc1ncc(OC)c2c(C(=O)C(=O)N3CCN(C(=O)c4ccccc4)CC3)c[nH]c12
half-life [12]: 10 h
EC50 [13]: 160 nM
Activity [14]: 0.96 log10/ml
EC50 [15]: ≥ 871 nM
EC50 [16]: 4.7 nM
Activity [7]: 0.72 log10/ml
Kd [17]: 19.1 nM
EC50 [18]: > 2000 nM
fraction unbound [4]: 0.05
pKa [5]: 2.9 to 9.3
EC50 [19]: 3 nM
EC50 [20]: 17.4 nM
T1/2 [21]: 0.717 h
EC50 [22]: 4.1 nM
IC50 [6]: 87 nM
T1/2 [23]: 2 to 3 min
EC50 [24]: > 1000 nM
EC50 [25]: 23 nM

EC50 [1]: 0.78 nM
Compound: COc1cnc(-n2ccnn2)c2[nH]cc(C(=O)C(=O)N3CCN(C(=O)c4ccccc4)CC3)c12

Compound: COc1cnc(-n2cnc(C)n2)c2[nH]cc(C(=O)C(=O)N3CCN(C(=O)c4ccccc4)CC3)c12
bioavailability [26]: 52%
EC50 [27]: 1.14 nM
EC50 [28]: > 100 nM
EC50 [15]: 57.6 nM
EC50 [16]: 0.5 nM
EC50 [18]: > 2000 nM
EC50 [19]: 0.4 nM
EC50 [29]: 0.1 nM
EC50 [20]: 2.2 nM
T1/2 [21]: 7.63 h
EC50 [22]: 0.7 nM
EC50 [1]: 0.14 nM
EC50 [30]: 2.24 nM
EC50 [31]: 3.09 nM
EC50 [32]: 0.34 nM
EC50 [33]: 3.75 nM
solubility [34]: 20 µg/mL (≈ 42.2 µM)
EC50 [35]: 1.77 nM
EC50 [25]: 1.7 nM

bioavailability [36]: 100%
solubility [37]: 5 µg/mL (≈ 13.2 µM)
bioavailability [38]: 4%
Compound: O=C(C(=O)N1CCN(C(=O)c2ccccc2)CC1)c1c[nH]c2cccc(F)c12

EC50 [1]: 1.3 nM
Compound: O=C(C(=O)N1CCN(C(=O)c2ccccc2)CC1)c1c[nH]c2c(-c3ncon3)ncc(F)c12

t1/2 (Homo sapiens [39]): 1.5 h
Tmax (Homo sapiens [40]): 0.5 to 1 h
Compound: COc1cnc(OC)c2c1c(C(=O)C(=O)N1CCN(C(=O)c3ccccc3)CC1)cn2COP(=O)(O)O.NCCCC[C@H](N)C(=O)O

EC50 [1]: 0.41 nM
Compound: COc1cnc(-n2cc(C)cn2)c2[nH]cc(C(=O)C(=O)N3CCN(C(=O)c4ccccc4)CC3)c12

EC50 [1]: 0.21 nM
IC50 (Cytochrome P450 3A4): 1000 nM
Compound: COc1cnc(-n2cncn2)c2[nH]cc(C(=O)C(=O)N3CCN(C(=O)c4ccccc4)CC3)c12
